Results collected from several papers.
Each line is one published result; the experiments were not run side by side.
Target: Cyclin-dependent kinase-like 1 (CDKL1, Homo sapiens, UniProt Q00532)

SMILES | assay | setting | quantity | value
COc1cc(Cl)c(C(=O)N[C@@H](CN[C@H]2CC[C@@H](N)CC2)Cc2ccc(C#N)cc2)cc1-c1ccc(CN[C@H](C)c2ccc(C)cc2)o1 | enzyme activity, inhibitor | 1 µM | remaining activity | 101%
CN1CC(Oc2cnc(C#N)cc2-c2ccn3nc(NC(=O)C4CC4)cc3c2)C1 | enzyme activity, inhibitor | 1 µM | inhibition | 5%
CCC1(CC)NC(=O)c2c(c3ccc(Cl)c(Cl)c3n2C)C1C#N (centres unmarked) | thermal stability, DSF | 10 µM | ΔTm | 0 °C
Nc1ncnc2occ(-c3ccc(NC(=O)Nc4cc(C(F)(F)F)ccc4F)cc3)c12 | cell-free assay | 20 µM | remaining signal | 0.55%
CO[C@@H](C)c1c(Nc2ccc([C@@H](N(C)C(=O)C3CCS(=O)(=O)CC3)C(F)(F)F)cc2)cnc2cc(Cl)nn12 | cell-free assay, competition with immobilised ligand | 1 µM | remaining binding | 74%
Cc1ccc(C(=O)Nc2ccc(CN3CCN(C)CC3)c(C(F)(F)F)c2)cc1C#Cc1cnc2cccnn12 | enzyme activity | 23.5 nM | remaining activity | 85%
Cn1c2c(Cl)c(Cl)ccc2c2cc(N)[nH]c(=O)c21 | thermal stability, DSF | 10 µM | ΔTm | 0.3 °C
NS(=O)(=O)c1cc(NC(=O)C2(c3ccccc3Cl)CC2)ccc1Oc1cccc(Cl)c1 | binding, competition with immobilised ligand | 1 µM | remaining binding | 99%
